High-throughput results deposited in PubChem BioAssay by several laboratories.
Bim-Bcl-XL: disrupts Bim peptide binding to human Bcl-XL. Q07817. bead flow cytometry, fluorescence. inhibition, % at 10 µM. 190,000 tested, 0.04% active. AID 1007
Bcl-2 Bim block: human Bim-Bcl-2 interaction inhibition; P10415; Bead-based flow cytometry, Bim peptide-Bcl-2 binding; inhibition, % at 10 µM; 190,000 tested, 0.06% active; AID 950; in the data active = inhibition above about 40%;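 also: 0% = no compound wells with probe peptide and 100% = reference peptide inhibitor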
Bcl-W Bim block: human Bim-Bcl-W interaction inhibition | Q92843 | bead-based flow cytometry, Bim peptide-Bcl-W binding | inhibition, % at 10 µM | 190,000 tested, 0.02% active;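 also: 0% = bound tracer without compound and 100% = peptide blocker; higher means less fluorescent Bim peptide bound to Bcl-W beads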
Target sequence (Q92843 whole entry, looked up): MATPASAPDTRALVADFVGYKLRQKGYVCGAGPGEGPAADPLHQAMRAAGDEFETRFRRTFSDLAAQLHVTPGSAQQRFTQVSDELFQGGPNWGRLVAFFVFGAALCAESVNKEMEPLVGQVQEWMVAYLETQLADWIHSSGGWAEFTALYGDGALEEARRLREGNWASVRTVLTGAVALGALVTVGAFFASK
Bfl-1 Bim block: disrupts Bim binding to human Bfl-1 | Q16548 | Bead-based flow cytometry, Bim-Bfl-1 binding inhibition | inhibition, % at 10 µM | 190,000 tested, 0.12% active | AID 1008;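 also: 0% = wells without compound plus tracer and 100% = blocker peptide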
Target sequence (Q16548 whole entry, looked up): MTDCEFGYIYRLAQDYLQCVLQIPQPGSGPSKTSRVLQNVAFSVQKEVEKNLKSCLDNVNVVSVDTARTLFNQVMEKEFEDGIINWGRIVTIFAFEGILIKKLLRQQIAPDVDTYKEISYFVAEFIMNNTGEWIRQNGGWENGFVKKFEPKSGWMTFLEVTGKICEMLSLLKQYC
Bcl-B Bim block: inhibitors of Bim-Bcl-B interaction, human; Q9HD36; inhibition, % at 10 µM; bead-based flow cytometry, Bim peptide-Bcl-B binding; 190,000 tested, 0.073% active;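 also: 0% = tracer peptide without compound and 100% = reference inhibitor peptide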
Calb biofilm kill: mixture kills Candida albicans biofilm cells. inhibition, % at 7.6 µM. 120,000 tested, 0.02% active. C. albicans biofilm persisters + clotrimazole, fluorescence viability; primary screen in compound mixtures of four per well;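 also: compounds exposed to preformed 24 h biofilms for 48 h; 0% = untreated biofilm control and 100% = clotrimazole plus chlorhexidine kill blank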
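Test system: C. albicans biofilms. Buffer or medium: RPMI/MOPS medium, pH 7.0. Timing: 48 h compound exposure at 37 °C. Technique: Alamar Blue fluorescence. Evaluation: percent inhibition of biofilm viability.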
* = called active by the depositor; . = no result shown. Most compounds without a hit are left out; they make up all but 0.17% or so of the library. Rule as the data show it, unless noted: active = inhibition above about 40%.

SMILES | Bim-Bcl-XL | Bcl-2 Bim block | Bcl-W Bim block | Bfl-1 Bim block | Bcl-B Bim block | Calb biofilm kill
CCOC(=O)NC(O)C(=O)c1ccc(F)cc1 (centres undefined) | -2 | 0 | -2 | -3 | -6 | 17
O=C(CCc1ccc(O)c(O)c1)NNC(=S)NCCc1ccccc1 | -2 | 0 | 2 | 1 | -11 | 13
Cc1ccc(N=C2NC(=O)/C(=C/C=C/c3ccco3)S2)cc1 | 4 | 20 | 15 | 52* | 0 | -17
CCCC(=O)c1ccc(-c2ccccc2)cc1 | -3 | -11 | 3 | -11 | -10 | .
Oc1c(Cl)cc(Cl)c2cccnc12 | -2 | 7 | 6 | 10 | -27 | 43*
Cc1nnc(NCc2n[nH]c(=O)c3ccccc23)c2ccccc12 | 0 | 0 | 4 | 5 | 57* | .
CCc1cc2c(=O)[nH]c(-c3ccncc3)nc2s1 | -2 | 1 | -3 | 4 | -2 | 8
CCOC(=O)c1c2c3c(c(Cl)ccc3[nH]c1=O)C(=O)c1ccccc1-2 | 51* | 21 | 33 | 10 | 20 | 43
COc1ccc(CCNc2nc(=S)[nH]c3cc(OC)c(OC)cc23)cc1OC | 48* | 14 | 28 | 14 | 10 | 11
Cc1ccc(-c2c3c([nH]c(=S)c2C#N)CCCC3)o1 | 5 | 11 | 20 | 41* | -5 | .
CC(C)=C1C(=O)NN(c2ccc(C)c(Cl)c2)C1=O | 50* | 36 | 48* | 43* | 56* | 17
CCOC(=O)c1cc2c(=O)n3cccc(C)c3nc2n(Cc2ccco2)c1=NC(=O)c1cccnc1 | 9 | 14 | 20 | 40* | 12 | .
CC(C)c1ccc(S(=O)(=O)/N=C2/C=CC(=O)c3ccccc32)cc1 | 1 | 6 | 9 | 42* | -16 | 14
O=C1N=C(N2CCOCC2)S/C1=C/c1ccc(-c2ccc(F)cc2)o1 | 0 | 3 | 2 | 7 | -2 | 21
CN(C)CCNC(=O)C(=O)C1C(=O)Nc2ccccc21 (centres undefined) | 0 | 78* | -6 | 52* | 70* | 8
O=C(c1ccccc1NS(=O)(=O)c1ccc(Br)s1)N1CCCC1 | 38 | 27 | 31 | 49* | -3 | .
COc1ccccc1-n1c(-c2ccc(NS(C)(=O)=O)cc2)n[nH]c1=S | -4 | -17 | -2 | -15 | -18 | .
c1ccc(Cn2c3ccccc3c3nnc(SCCN4CCCCC4)nc32)cc1 | . | . | . | . | . | 21
Cc1ccc2[nH]c(=O)c(CNC(C)C)cc2c1 | 0 | -3 | 3 | -4 | -1 | .
COc1cc2[nH]c(=S)nc(NCCc3ccc(S(N)(=O)=O)cc3)c2cc1OC | 55* | 19 | 39 | 12 | 31 | 7
CCCCC(C(=O)OCC)C(N)Cc1ccc(F)cc1 (centres undefined) | 83* | 58* | 24 | 7 | 76* | 18
Cc1ccc(-c2ccc(/C=C3\SC(N4CCOCC4)=NC3=O)o2)cc1 | 11 | 17 | 17 | 41* | 2 | 13
O=C1CC(C(=O)Nc2ccc(F)cc2)n2cnnc2N1 (centres undefined) | -3 | -3 | 0 | -5 | -2 | 0
CSc1nnc(-c2ccc(S(=O)(=O)N3CCOCC3)cc2)n1CC1CCCO1 (centres undefined) | -1 | -4 | 0 | -3 | -4 | .
O=C(O)CC1S/C(=N/N=C/C=C/c2ccccc2)NC1=O (centres undefined) | -10 | -5 | -3 | -6 | -6 | 19
SMILES | Bim-Bcl-XL | Bcl-2 Bim block | Bcl-W Bim block | Bfl-1 Bim block | Bcl-B Bim block | Calb biofilm kill
Oc1ccc(C2=Nn3c(nnc3-c3ccco3)SC2)cc1O | 55* | 17 | 35 | 15 | 36 | .
Cn1ccc(-c2ccccc2)n1 | -3 | 2 | -1 | -3 | -2 | 11
CNC(=O)CCSc1ccc(C)cc1 | -30 | -41 | -33 | -27 | -43 | 12
C/C(=N\NC(=O)Cc1cccn1C)c1ccc2ccccc2c1 | 29 | 50* | 19 | 15 | 46* | .
CC(NCc1ccccc1O)c1ccccc1 (centres undefined) | 0 | 3 | 1 | -3 | 0 | 6
O=C(CSc1nc(-c2ccco2)cc(C(F)(F)F)n1)Nc1ccc(C(=O)N2CCCCC2)cc1 | -1 | -4 | -1 | -8 | -3 | .
COC(=O)c1cc2c(-c3ccccc3)cc3ccccn3c-2c1C(=O)OC | -16 | -2 | 5 | -9 | -6 | .
COc1cc(OC)c([N+](=O)[O-])cc1/C=N/NC(=O)c1ccncc1 | 13 | 21 | 40* | 38 | 7 | 18
COc1cc2[nH]c(=S)nc(NCCc3ccc(C)cc3)c2cc1OC | 32 | 4 | 20 | 3 | 0 | 10
